Screens deposited in PubChem by several laboratories.
FXN GAA850 act – increases GAA850 frataxin promoter reporter activity. 0.56% of 360,000 active. HEK293 lucGAA850 FXN promoter luciferase reporter, 24 h; percent of 10 µM SAHA response. activation, % at 6 µM;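 active = activation above the average of all compounds screened plus 3 SD, cutoff fixed separately per campaign, cut at about 7.5% in these data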;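 note: 0% = DMSO wells and 100% = 10 µM SAHA wells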
CaV13 FRET inh – Primary screen for inhibitors of IQ motif and Ca2+-dependent inactivation inhibitor domain binding in CACNA1D, Förster resonance energy transfer in living cells, …; 0.098% of 340,000 active; inhibition, % at 12.3 µM; HEK cells, CFP/YFP FRET ICDI-IQ, plate reader, 10 min; percent FRET-ratio fall versus neutral wells;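 active = mean replicate inhibition of at least 30% and at least 1% of replicates passing that level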;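 note: 0% = median of the neutral control wells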
GSIS activator – primary screen for activators of insulin secretion dependent on glucose, INS-1E cells, GLuc reporter luminescence; INS-1E GLuc reporter insulin secretion, 2-3 h; activation, % at 16.6 µM; 0.61% of 370,000 active; AID 743287;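 active = lowest replicate activation of at least 40%, so every replicate reaches that level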;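 note: 0% = median of neutral control wells and 100% = median of IBMX positive control wells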
Xi reactivation – activators of X-chromosome reactivation in mouse fibroblasts. XiGFP mouse fibroblasts, % GFP-positive cells imaging, 3 d; cells co-treated with 5-aza-dC sensitizer; scaled so ellipticine positive control = 100%. activation, % at 7.58 µM. 0.055% of 360,000 active. AID 743238;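 active = mean normalized replicate activation at least 10% and every replicate at or above 10%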;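 note: 0% = median of on-plate neutral control wells and 100% = ellipticine 6 µM median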
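Material: XiGFP fibroblasts, SV40-immortalized; Buffer or medium: DMEM containing 5-aza-dC; Compound dosing: single point; Times: 3 days compound exposure.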
Active calls of the source: *; x = no result given; + = active, no number. The list is not random: actives were taken first. Their share in the collection is about 1%.

SMILES	FXN GAA850 act	CaV13 FRET inh	GSIS activator	Xi reactivation
O=c1oc2cc(O)ccc2cc1-c1nc2c(s1)CCc1ccccc1-2	5	-11	-33	95*
NCCCCCc1cn([C@@H](CCC(=O)O)C(=O)NCCCCCCCCCCC(=O)N2CCNCC2)nn1	1	-10	11	0
C[C@H]1CN([C@@H](C)CO)C(=O)c2cc(NC(=O)Nc3cccc4ccccc34)ccc2O[C@H]1CN(C)C(=O)Nc1ccc(C(F)(F)F)cc1	x	x	-8	0
C[C@H]1CC=CC[C@H](c2ccccc2)NC(=O)[C@H](Cc2ccccc2)N(C)C(=O)c2ccccc2O1 (mixture of isomers)	x	x	-6	0
O=C(O)c1ccc(/C=N/n2c(C3CCCCC3)n[nH]c2=S)cc1	1	-6	63*	0
O=C1C=C(c2cccc3c2oc2ccccc23)CCC1	6	-10	28	0
Cc1onc(-c2ccccc2)c1C(=O)Nc1ccc(N2CCOCC2)cc1	-2	x	x	x
COc1ccc(-c2nc3cccc(C)n3c2NCc2ccco2)cc1OC	1	-6	65*	x
COc1ccc(S(=O)(=O)N2CCc3ccccc3C2)cc1C(=O)O	1	-18	16	0
Cc1cc(-n2c(SCC(=O)Nc3ccc(Br)cc3)nc3n[nH]c(C)c3c2=N)ccc1Cl	3	-2	2	0
COc1cccc(-c2nnn(CC(=O)O)n2)c1	2	-5	76*	x
O=C(c1cc(-c2cccc(Cl)c2)nc2ccccc12)N1CCCC1	1	-3	7	0
Cc1ccc(NC(=O)COc2ccc(-c3nnco3)cc2)cc1S(=O)(=O)N1CCOCC1	0	-7	9	23*
CCOC(=O)N1CCN(C(=O)C2CCN(C(=O)c3ccccc3C)CC2)CC1	6	-5	106*	1
CCCOc1ccc(/C=C2\SC(N)=NC2=O)cc1OC	4	-3	4	0
Cc1ccc(S(=O)(=O)N(CC(=O)Nc2cccc(C)c2C)C(=O)N2CCN(C)CC2)cc1	1	-6	13	0
COc1ccc(CCNC(=O)CNC(=O)c2ccc3c(c2)OCO3)cc1OC	0	-2	36	0
O=C(O)CSCC(=O)Nc1cc(C(F)(F)F)ccc1Cl	1	-4	49*	x
N#Cc1nc(-c2ccccc2F)oc1N1CCCCC1	5	-6	8	0
CCCCCCCCCCn1c2c(c(=N)c3c1CCC3)CCC2	-12	x	339*	x
CO[C@H]1CN(C)C(=O)c2cc(NC(C)=O)ccc2OC[C@H](C)N(CCC(F)(F)F)C[C@@H]1C	x	x	5	0
COc1ccc(NC(=O)CSc2ccccc2)c(OC)c1	6	x	x	x
CN1CCC(N(C)S(=O)(=O)c2ccc(NC(=O)COc3cccc(Cl)c3)cc2)CC1	0	-7	64*	0
CN(C)c1ccc(/C=C(\NC(=O)c2ccccc2)C(=O)NCCN2CCOCC2)cc1	0	-8	41*	0
CCOc1ccc(/C=C/C(=O)Nc2ccc(C(N)=O)cc2)cc1OC	1	-7	16	x
SMILES	FXN GAA850 act	CaV13 FRET inh	GSIS activator	Xi reactivation
COc1ccc2c3c(n(C)c2c1)[C@@H](CO)N(Cc1ccncc1)CC31CCN(C(=O)C2CCC2)CC1	x	x	-4	0
COc1ccc(CN/C(C)=C(/C#N)C(N)=O)cc1OC	2	-5	65*	x
Cn1cc(C(c2ccccc2OCC(=O)O)c2cn(C)c3ccccc23)c2ccccc21	2	45*	8	0
O=C(Cn1c(=O)oc2ccccc21)Nc1nnc(N2CCCCCC2)s1	0	-9	x	0
COC(=O)C1=C(C)N(Cc2ccc(C(F)(F)F)cc2)C(=NCc2ccccc2)NC1c1ccc(Cl)cc1 (configuration not stated)	x	-4	726*	0
CCN(CC)C(=O)n1c(Cc2ccccc2)nc2ccccc21	1	-19	48*	0
O=C(C[C@H]1C[C@H]2c3cc(NC(=O)C4CCOCC4)ccc3O[C@H]2[C@H](CO)O1)NC1CCCC1	x	x	8	0
CCNc1nc2nc3ccc(C)cn3c(=O)c2cc1C(=O)NCC1CCCO1 (configuration not stated)	2	+	29	0
C[C@H]1CCCCO[C@H](CN(C)C(=O)Nc2ccc3c(c2)OCO3)[C@@H](C)CN([C@@H](C)CO)C(=O)c2cc(NC(=O)Nc3ccc(F)cc3)ccc2O1	x	x	20	0
O=C(Nc1ccccc1F)N[C@H]1CC[C@H](CCNC(=O)C2CCOCC2)O[C@H]1CO	x	x	-4	0
Cc1ccc(S(=O)(=O)N(C)C[C@@H]2Oc3ccc(NC(=O)C4CC4)cc3CC(=O)N([C@H](C)CO)C[C@@H]2C)cc1	x	x	12	0
CC(C)n1c(SCc2ccccc2F)nc2c1c(=O)n(C)c(=O)n2C	2	-1	16	0
O=C(Nc1ccc2c(c1)[C@@H]1C[C@@H](CC(=O)N3CCc4ccccc4C3)O[C@@H](CO)[C@@H]1O2)C1CCOCC1	x	x	-5	0
CCN1CCN(CCCNC(=O)c2ccc(/C=C3/Sc4ccccc4N(Cc4ccccc4F)C3=O)cc2)CC1	2	-6	100*	0
Nc1[nH]c(C(=O)c2ccccc2)c(-c2c(F)cccc2F)c1C(=O)c1ccc(Cl)c(Cl)c1	x	-3	177*	0
C[C@@H]1CN([C@@H](C)CO)C(=O)Cc2cc(NC(=O)Cn3cnnn3)ccc2O[C@H]1CN(C)S(=O)(=O)c1ccc(F)cc1	x	x	21	0
COc1ccc(-c2nc(CS(=O)CC(=O)NC(C)CCc3ccccc3)c(C)o2)cc1OC (configuration not stated)	3	-3	49*	0
Nn1c(C2CCCCC2)nc2ccccc2c1=O	-2	-14	50*	0
Cc1ccc(C(=O)Cn2cncn2)cc1	2	-5	6	16*
COc1ccc(CN2C[C@@H](C)[C@H](OC)CN(C)C(=O)c3cc(NC(=O)C4CC4)ccc3OC[C@H]2C)cc1	x	x	-15	-1
COc1cccc(-c2ccc3n(c2=O)C[C@H]2[C@H](CO)[C@@H](C(=O)N(C)C)N(C(=O)C4CC4)[C@@H]32)c1	x	x	8	0
CCOc1cc(C(=O)OCC(=O)Nc2cc(C)on2)cc(OCC)c1OCC	0	-10	76*	x
COC(=O)C1=C(C)N(Cc2ccccc2C(F)(F)F)C(=NCc2ccc3c(c2)OCO3)NC1c1cccc(F)c1 (configuration not stated)	x	-3	49*	0
COc1ccccc1-c1ccc2c(c1)[C@H]1[C@H](CCN1S(=O)(=O)c1cccc(C)c1)[C@H](CO)N2	x	x	25	0
CCc1ccc(/C=C2\SC(=S)N(CCCC(=O)NCCCN3CCOCC3)C2=O)cc1	-13	-6	41*	0
CC(C)CC#Cc1cnc2c(c1)C(=O)N([C@@H](C)CO)C[C@@H](C)[C@H](CN(C)Cc1ccc3c(c1)OCO3)O2	x	x	-35	-1
O=C(OCc1ccccc1)/C(=C/c1ccc(Cl)cc1)NC(=O)c1ccccc1Cl	1	x	70*	x
C1CCC(C(CC2CCCCN2)C2CCCCC2)CC1 (configuration not stated)	-7	-5	104*	1
CCNc1ccc(C(=O)N/N=C/c2c(C)nn(-c3ccccc3)c2N2CCCC2)cc1[N+](=O)[O-]	3	-15	46*	0
COc1ccc(C2=Nn3c(nnc3-c3ccccc3C(F)(F)F)SC2)cc1OC1CCOC1 (configuration not stated)	0	-4	75*	0
